Measurements from ChEMBL document CHEMBL1143854 (Antimicrob Agents Chemother, 2007).
Activity calls are given as the source filed them. The rule behind the calls is not given here.

Tests used:
Format in all cases: functional, organism-based
[1] = tested on: Plasmodium falciparum; assay: Reduction of [3H]dihydroartemisinin uptake in chloroquine-resistant Plasmodium falciparum K1 infected erythrocytes after 90 min
Procedure, shortened: (§1)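 [3H]dihydroartemisinin (1.4 Ci/mmol) uptake into trophozoite-infected erythrocytes (5% parasitemia, 1.5% hematocrit), with unlabeled antimalarial added at the start, 90 min at 37°C. Cells spun through silicone oil, radioactivity counted by liquid scintillation. Uptake given as percent of untreated infected-cell control after subtracting uptake in uninfected erythrocytes. At least two experiments, each in triplicate.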

[2] = tested on: Plasmodium falciparum; assay: Antimalarial activity against chloroquine-sensitive Plasmodium falciparum FC27
[3] = tested on: Plasmodium falciparum; assay: Antimalarial activity against chloroquine-resistant Plasmodium falciparum 34-1/E
[4] = tested on: Plasmodium falciparum; assay: Antimalarial activity against chloroquine-sensitive Plasmodium falciparum 3D7
[5] = tested on: Plasmodium falciparum; assay: Antimalarial activity against chloroquine-resistant Plasmodium falciparum K1
[6] = tested on: Plasmodium falciparum; assay: Antimalarial activity against chloroquine-sensitive Plasmodium falciparum T996
[7] = tested on: Plasmodium falciparum; assay: Reduction of [3H]dihydroartemisinin uptake in chloroquine-resistant Plasmodium falciparum RSA11 infected erythrocytes after 90 min; procedure, shortened: as §1
[8] = tested on: Plasmodium falciparum; assay: Reduction of [3H]dihydroartemisinin uptake in chloroquine-sensitive Plasmodium falciparum FC27 infected erythrocytes after 90 min
Procedure, shortened: (§2)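 Trophozoite-stage parasitized erythrocytes (5% parasitemia, 1.5% hematocrit) added to microtubes holding unlabeled antimalarial plus radiolabeled drug ([3H]DHA 1.4 Ci/mmol or [3H]CQ 50.4 Ci/mmol); 37°C, 90 min. Cells spun through silicon oil, radioactivity by liquid scintillation. Uptake as percent of control parasitized erythrocytes after subtracting uninfected-erythrocyte uptake; at least two experiments, each in triplicate.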

[9] = tested on: Plasmodium falciparum; assay: Antimalarial activity against chloroquine-sensitive Plasmodium falciparum 106/1
[10] = tested on: Plasmodium falciparum; assay: Antimalarial activity against chloroquine-resistant Plasmodium falciparum 7G8-mdr7G8
[11] = tested on: Plasmodium falciparum; assay: Reduction of [3H]dihydroartemisinin uptake in chloroquine-sensitive Plasmodium falciparum 3D7 infected erythrocytes after 90 min; procedure, shortened: as §2
[12] = tested on: Plasmodium falciparum; assay: Antimalarial activity against chloroquine-resistant Plasmodium falciparum RSA11
[13] = tested on: Plasmodium falciparum; assay: Reduction of [3H]chloroquine uptake in chloroquine-sensitive Plasmodium falciparum FC27 infected erythrocytes after 90 min; procedure, shortened: as §2
[14] = tested on: Plasmodium falciparum; assay: Reduction of [3H]chloroquine uptake in chloroquine-resistant Plasmodium falciparum RSA11 infected erythrocytes after 90 min
Procedure, shortened: as §1, with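 “[3H]chloroquine (50.4” for “[3H]dihydroartemisinin (1.4”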

[15] = tested on: Plasmodium falciparum; assay: Reduction of [3H]chloroquine uptake in chloroquine-sensitive Plasmodium falciparum 3D7 infected erythrocytes after 90 min; procedure, shortened: as §2

Structure (SMILES): CCN(CC)Cc1cc(Nc2ccnc3cc(Cl)ccc23)ccc1O
- Activity [1]: Active
- IC50 [2]: 6.68 nM
- IC50 [3]: 17.2 nM
- IC50 [4]: 18.4 nM
- IC50 [5]: 22.4 nM
- IC50 [6]: 14.8 nM
- Activity [7]: Active
- Activity [8]: Active
- IC50 [9]: 17.5 nM
- IC50 [10]: 32.7 nM
- Activity [11]: Active
- IC50 [12]: 26.7 nM

Structure (SMILES): CO[C@H]1O[C@@H]2O[C@@]3(C)CC[C@H]4[C@H](C)CC[C@@H]([C@H]1C)[C@@]24OO3
- Activity [1]: Active
- Activity [13]: Active
- Activity [14]: Active
- Activity ([14]; K1): Active
- Activity [7]: Active
- Activity [8]: Active
- Activity [15]: Active
- Activity [11]: Active

Structure (SMILES): Clc1ccc2c(N3CCN(CCCN4CCN(c5ccnc6cc(Cl)ccc56)CC4)CC3)ccnc2c1 [PIPERAQUINE]
- Activity [1]: Active
- IC50 [2]: 29.6 nM
- IC50 [3]: 16.4 nM
- IC50 [4]: 36.9 nM
- IC50 [6]: 19.9 nM
- Activity [13]: Active
- Activity [14]: Active
- Activity ([14]; K1): Active
- Activity [7]: Active
- Activity [8]: Active
- IC50 [9]: 22.2 nM
- Activity [15]: Active
- Activity [11]: Active

Structure (SMILES): CCN(CC)CCCC(C)Nc1ccnc2cc(Cl)ccc12 (configuration not stated)
- Activity [1]: Active
- Activity [13]: Active
- Activity [14]: Active
- Activity ([14]; K1): Active
- Activity [7]: Active
- Activity [8]: Active
- Activity [15]: Active
- Activity [11]: Active

Structure (SMILES): C[C@H]1[C@@H](O)O[C@@H]2O[C@@]3(C)CC[C@H]4[C@H](C)CC[C@@H]1[C@@]24OO3
- Activity [1]: Active
- Activity [13]: Active
- Activity [14]: Active
- Activity ([14]; K1): Active
- Activity [7]: Active
- Activity [8]: Active
- Activity [15]: Active
- Activity [11]: Active

Structure (SMILES): OC(c1cc(C(F)(F)F)nc2c(C(F)(F)F)cccc12)C1CCCCN1 (configuration not stated)
- Activity [1]: Active
- Activity [13]: Active
- Activity [14]: Active
- Activity ([14]; K1): Active
- Activity [7]: Active
- Activity [8]: Active
- Activity [15]: Active
- Activity [11]: Active
